Source: ChEMBL document CHEMBL4814064, “Azetidinimines as a novel series of non-covalent broad-spectrum inhibitors of β-lactamases with submicromolar activities against carbapenemases KPC-2 (class A), NDM-1 (class B) and OXA-48 (class D)” (Eur J Med Chem, 2021)
pIC50, pKi: −log10 of the molar value.

Experiments:
[1] = Inhibition of NDM-1 (unknown origin); design: species or system Bacteria
[2] = Inhibition of NDM-1 (unknown origin) expressed in Escherichia coli BW25113deltabamBdeltatolC mutant using nitrocefin as substrate by colorimetric analysis; design: species or system Bacteria
[3] = Inhibition of Escherichia coli NTBC121 NDM-1 by UV absorbance analysis
[4] = tested on: Bacteria; experiment: Inhibition of CMY-2 (unknown origin) expressed in Escherichia coli BL21(DE3) at 10 uM
In short: (§1)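 Enzymes cloned into pET41b from clinical enterobacterial DNA and expressed in E. coli BL21(DE3) overnight at 22 °C with 0.2 mM IPTG. His-tag affinity then Superdex 75 gel filtration (100 mM phosphate pH 7, 150 mM NaCl); dialysed into 10 mM Tris-HCl pH 7.6, with 50 µM ZnSO4 added for NDM and VIM variants.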

[5] = tested on: Escherichia coli; experiment: Potentiation of imipenem-induced antibacterial activity against Escherichia coli clinical isolate GUE expressing NDM-1 assessed as imipenem MIC at 100 uM incubated for 18 to 24 hrs by broth microdilution method (reference value: 16 ug/ml); format: functional; details: time 18-24 hrs
[6] = tested on: HCT-116; experiment: Cytotoxicity against human HCT-116 cells assessed as reduction in cell viability measured after 72 hrs by MTS assay; format: cell-based; details: HCT-116, 72 h
In short: (§2)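 Cells grown at 37 °C in 5% CO2: MRC-5 in DMEM and HCT116 in RPMI 1640, each with 10% FCS and 1% glutamine. Seeded at 2.5 × 10³ cells/well, dosed after 24 h, exposed 72 h, then read at 490 nm after 2 h with reagent. IC50 = concentration halving absorbance versus untreated; triplicate.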

[7] = tested on: Bacteria; experiment: Inhibition of VIM-52 (unknown origin) expressed in Escherichia coli BL21(DE3) at 10 uM; in short: as §1
[8] = tested on: Bacteria; experiment: Inhibition of VIM-1 (unknown origin) expressed in Escherichia coli BL21(DE3) at 10 uM; in short: as §1
[9] = tested on: Bacteria; experiment: Inhibition of NDM-7 (unknown origin) expressed in Escherichia coli BL21(DE3) at 10 uM; in short: as §1
[10] = target: Class A carbapenemase KPC-2 (Escherichia coli, UniProt A8DS27); experiment: Inhibition of KPC-2 (unknown origin) expressed in Escherichia coli BL21 (DE3) incubated for 3 mins by spectrophotometric analysis; details: read-out: Ki
In short: (§3)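 Preincubated 3 min with inhibitor in 100 mM phosphate pH 7. Imipenem 100 µM; hydrolysis followed at 297 nm for 600 s at 25 °C. IC50 from seven concentrations in triplicate; Ki by Cheng–Prusoff. Percent inhibition read at 10 µM.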

[11] = tested on: Bacteria; experiment: Inhibition of NDM-4 (unknown origin) expressed in Escherichia coli BL21(DE3) at 10 uM; in short: as §1
[12] = Metabolic stability in mouse liver microsomes at 5 uM assessed as intrinsic clearance measured per mg protein by UPLC-MS/MS analysis; format: ADME, Microsome; details: read-out: CLH
In short: (§4)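 Test compound at 5 µM with 0.5 mg/mL pooled male mouse liver microsomes in 0.1 M phosphate pH 7.4 at 37 °C. Reaction started with 1 mM NADPH and sampled at 0–45 min in duplicate; a no-NADPH control was run. Quenched with cold acetonitrile; parent measured by UPLC-MS/MS (MRM). t1/2 from log-linear decay; CLint per mg microsomal protein.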

[13] = tested on: Bacteria; experiment: Inhibition of OXA-48 (unknown origin) expressed in Escherichia coli BL21 (DE3) at 10 uM incubated for 3 mins by spectrophotometric analysis relative to control
In short: (§5)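 OXA-48 at 5.8 nM (His-tagged, expressed in BL21(DE3), purified in K2SO4 buffers) in 100 mM phosphate pH 7 plus 50 mM NaHCO3. Inhibitor preincubated 3 min; substrate 100 µM imipenem; initial velocities at 297 nm, 600 s, 25 °C. Seven inhibitor concentrations in triplicate give IC50, converted to Ki by Cheng–Prusoff; percent inhibition at 10 µM.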

[14] = Metabolic stability in mouse liver microsomes at 5 uM after 45 min absence of NADPH by UPLC-MS/MS analysis; format: ADME, Microsome; details: read-out: Stabilty; in short: as §4
[15] = Inhibition of NDM-1 (unknown origin) expressed in Escherichia coli BL21 (DE3) incubated for 3 mins by spectrophotometric analysis; design: species or system Bacteria; details: read-out: Ki
In short: (§6)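 NDM-1 (1 nM, His-tagged, expressed in E. coli BL21(DE3) with 1 mM IPTG for 3 h at 37 °C, purified, kept with 50 µM ZnSO4). Run in 100 mM phosphate pH 7 with 50 µM ZnSO4, 3 min enzyme–inhibitor preincubation, then 100 µM imipenem. Initial rates at 297 nm over 600 s, 25 °C. Triplicate seven-point IC50 converted to Ki (Cheng–Prusoff); percent inhibition at 10 µM.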

[16] = tested on: Escherichia coli; experiment: Potentiation of imipenem-induced antibacterial activity against Escherichia coli clinical isolate GUE expressing NDM-1 assessed as imipenem MIC at 50 uM incubated for 18 to 24 hrs by broth microdilution method (reference value: 16 ug/ml); format: functional; details: time 18-24 hrs
[17] = tested on: Bacteria; experiment: Inhibition of CTX-M-15 (unknown origin) expressed in Escherichia coli BL21(DE3) at 10 uM; in short: as §1
[18] = tested on: MRC5; experiment: Cytotoxicity against human MRC-5 cells assessed as reduction in cell viability measured after 72 hrs by MTS assay; format: cell-based; details: MRC5, 72 h; in short: as §2
[19] = tested on: Escherichia coli; experiment: Potentiation of imipenem-induced antibacterial activity against Escherichia coli clinical isolate GUE expressing NDM-1 assessed as imipenem MIC at 20 uM incubated for 18 to 24 hrs by broth microdilution method (reference value: 16 ug/ml); format: functional; details: time 18-24 hrs
[20] = Inhibition of OXA-48 (unknown origin) expressed in Escherichia coli BL21 (DE3) incubated for 3 mins by spectrophotometric analysis; design: species or system Bacteria; details: read-out: Ki; in short: as §5
[21] = target: Class A carbapenemase KPC-2 (Escherichia coli) (UniProt A8DS27); experiment: Inhibition of KPC-2 (unknown origin) expressed in Escherichia coli BL21 (DE3) at 10 uM incubated for 3 mins by spectrophotometric analysis relative to control; in short: as §3
[22] = tested on: Bacteria; experiment: Inhibition of NDM-1 (unknown origin) expressed in Escherichia coli BL21 (DE3) at 10 uM incubated for 3 mins by spectrophotometric analysis relative to control; in short: as §6
[23] = tested on: Bacteria; experiment: Inhibition of NDM-9 (unknown origin) expressed in Escherichia coli BL21(DE3) at 10 uM; in short: as §1
[24] = tested on: Escherichia coli; experiment: Potentiation of imipenem-induced antibacterial activity against Escherichia coli clinical isolate GUE expressing NDM-1 assessed as fold change in imipenem MIC at 50 uM incubated for 18 to 24 hrs by broth microdilution method; format: functional; details: time 18-24 hrs
[25] = tested on: Escherichia coli; experiment: Potentiation of imipenem-induced antibacterial activity against Escherichia coli clinical isolate GUE expressing NDM-1 assessed as fold change in imipenem MIC at 200 uM incubated for 18 to 24 hrs by broth microdilution method; format: functional; details: time 18-24 hrs

SMILES: CN1CCN(NC(=O)CN2C(=O)/C(=C/c3c(Cl)ccc(Cl)c3Cl)SC2=S)CC1
- pIC50 [1]: 5.03

SMILES: N[C@H](CN[C@H](CN[C@@H](CC(=O)O)C(=O)O)C(=O)O)C(=O)O
- pIC50 [2]: 5.40

SMILES: O=C(O)c1ncsc1NS(=O)(=O)c1cccnc1
- pIC50 [3]: 5.57

SMILES: Oc1ccc(N2/C(=N/c3ccc(I)cc3)CC2c2ccc(Cl)cc2Cl)cc1 (racemic)
- inhibition [4]: 86%
- MIC [5]: 4 µg/mL
- pIC50 [6]: 4.49
- inhibition [7]: 0%
- inhibition [8]: 100%
- inhibition [9]: 100%
- pKi [10]: 6.55
- inhibition [11]: 100%
- microsomal CLint at 5 µM [12]: 13.9 µL/min/mg
- inhibition [13]: > 50%
- remaining at 0.75 h, 5 µM [14]: 96%
- pKi [15]: 7.15
- MIC [16]: 4 µg/mL
- inhibition [17]: 83%
- pIC50 [18]: 4.70
- MIC [19]: 8 µg/mL
- pKi [20]: 7.15
- inhibition [21]: > 50%
- inhibition [22]: > 50%
- inhibition [23]: 100%

SMILES: Clc1ccc(C2C/C(=N\c3ccc(I)cc3)N2c2ccc(OCc3ccccc3)cc2)c(Cl)c1 (racemic)
- MIC [5]: 2 µg/mL
- pIC50 [6]: < 4.00
- pKi [10]: 5.43
- microsomal CLint at 5 µM [12]: 7.6 µL/min/mg
- inhibition [13]: 41%
- remaining at 0.75 h, 5 µM [14]: 100%
- pKi [15]: 6.44
- MIC [16]: 4 µg/mL
- fold change (FC) [24]: 4
- pIC50 [18]: < 4.00
- MIC [19]: 16 µg/mL
- inhibition [21]: > 50%
- inhibition [22]: > 50%

SMILES: COc1ccc(N2/C(=N/c3ccc(I)cc3)CC2c2ccc(Cl)cc2Cl)cc1 (racemic)
- MIC [5]: 16 µg/mL
- pIC50 [6]: < 4.00
- pKi [10]: 5.72
- microsomal CLint at 5 µM [12]: 2 µL/min/mg
- inhibition [13]: > 50%
- remaining at 0.75 h, 5 µM [14]: 83%
- fold change (FC) [25]: 2
- pKi [15]: 6.66
- MIC [16]: 16 µg/mL
- pIC50 [18]: < 4.00
- MIC [19]: 16 µg/mL
- pKi [20]: 6.04
- inhibition [21]: > 50%
- inhibition [22]: > 50%
